Test [1] has as its system hDNMT3A K47 methylation in 293T cells. Description: Methylation in 293T cells. Format: cell-based, human. The conditions noted are these: coexpression in 293T cells, metabolic labelling with 3H-Met or western blot. The method, boiled down:
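GLP stable knockdown 293T cells expressed Myc-hDNMT3A (WT or K47R), with or without Flag-GLP or G9a, for 36 h. Cells were starved 30 min in methionine-free medium with cycloheximide (100 μg ml−1) and chloramphenicol (40 μg ml−1), then labelled 4 h with 10 μCi ml−1 L-[methyl-3H]methionine. Myc-hDNMT3A was immunoprecipitated with anti-Myc, washed with 600 mM NaCl IPH buffer, and detected by autoradiography.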
(In western blotting, separated proteins are transferred to a membrane and probed.)

In test [2] the test system is MPP8–GLP interaction in 293T cells. Description: Co-immunoprecipitation of MPP8 and GLP in 293T cells. Format: cell-based, human. Put shortly:
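293T cells (parental, or MPP8 stable knockdown for the chromodomain W80A mutant) were cotransfected with Flag-MPP8 and HA-GLP (WT, K199R, K205R or K209R) for 48 h. Lysates were immunoprecipitated with 1 μg anti-HA or anti-Flag on protein-G agarose, washed with IPH containing 300 or 600 mM NaCl, and analysed by western blot. Input was 5%.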

B1: G9a: H3K9 methyltransferase G9a (protein, UniProt Q96KQ7 2-1210, looked up)
Histone-lysine …: AAAAGAAAAAAAEGEAPAEMGALLLEKETRGATERVHGSLGDTPRSEETLPKATPDSLEPAGPSSPASVTVTVGDEGADTPVGATPLIGDESENLEGDGDLRGGRILLGHATKSFPSSPSKGGSCPSRAKMSMTGAGKSPPSVQSLAMRLLSMPGAQGAAAAGSEPPPATTSPEGQPKVHRARKTMSKPGNGQPPVPEKRPPEIQHFRMSDDVHSLGKVTSDLAKRRKLNSGGGLSEELGSARRSGEVTLTKGDPGSLEEWETVVGDDFSLYYDSYSVDERVDSDSKSEVEALTEQLSEEEEEEEEEEEEEEEEEEEEEEEEDEESGNQSDRSGSSGRRKAKKKWRKDSPWVKPSRKRRKREPPRAKEPRGVNGVGSSGPSEYMEVPLGSLELPSEGTLSPNHAGVSNDTSSLETERGFEELPLCSCRMEAPKIDRISERAGHKCMATESVDGELSGCNAAILKRETMRPSSRVALMVLCETHRARMVKHHCCPGCGYFCTAGTFLECHPDFRVAHRFHKACVSQLNGMVFCPHCGEDASEAQEVTIPRGDGVTPPAGTAAPAPPPLSQDVPGRADTSQPSARMRGHGEPRRPPCDPLADTIDSSGPSLTLPNGGCLSAVGLPLGPGREALEKALVIQESERRKKLRFHPRQLYLSVKQGELQKVILMLLDNLDPNFQSDQQSKRTPLHAAAQKGSVEICHVLLQAGANINAVDKQQRTPLMEAVVNNHLEVARYMVQRGGCVYSKEEDGSTCLHHAAKIGNLEMVSLLLSTGQVDVNAQDSGGWTPIIWAAEHKHIEVIRMLLTRGADVTLTDNEENICLHWASFTGSAAIAEVLLNARCDLHAVNYHGDTPLHIAARESYHDCVLLFLSRGANPELRNKEGDTAWDLTPERSDVWFALQLNRKLRLGVGNRAIRTEKIICRDVARGYENVPIPCVNGVDGEPCPEDYKYISENCETSTMNIDRNITHLQHCTCVDDCSSSNCLCGQLSIRCWYDKDGRLLQEFNKIEPPLIFECNQACSCWRNCKNRVVQSGIKVRLQLYRTAKMGWGVRALQTIPQGTFICEYVGELISDAEADVREDDSYLFDLDNKDGEVYCIDARYYGNISRFINHLCDPNIIPVRVFMLHQDLRFPRIAFFSSRDIRTGEELGFDYGDRFWDIKSKYFTCQCGSEKCKHSAEAIALEQSRLARLDPHPELLPELGSLPPVNT
For B1, the “methylation of hDNMT3A in cells” value in test [1] was “markedly increased”.

B2: GLP: G9a-like protein, wild-type (protein)
chain: MAAADAEAVPARGEPQQDCCVKTELLGEETPMAADEGSAEKQAGEAHMAADGETNGSCENSDASSHANAAKHTQDSARVNPQDGTNTLTRIAENGVSERDSEAAKQNHVTADDFVQTSVIGSNGYILNKPALQAQPLRTTSTLASSLPGHAAKTLPGGAGKGRTPSAFPQTPAAPPATLGEGSADTEDRKLPAPGADVKVHRARKTMPKSVVGLHAASKDPREVREARDHKEPKEEINKNISDFGRQQLLPPFPSLHQSLPQNQCYMATTKSQTACLPFVLAAAVSRKKKRRMGTYSLVPKKKTKVLKQRTVIEMFKSITHSTVGSKGEKDLGASSLHVNGESLEMDSDEDDSEELEEDDGHGAEQAAAFPTEDSRTSKESMSEADRAQKMDGESEEEQESVDTGEEEEGGDESDLSSESSIKKKFLKRKGKTDSPWIKPARKRRRRSRKKPSGALGSESYKSSAGSAEQTAPGDSTGYMEVSLDSLDLRVKGILSSQAEGLANGPDVLETDGLQEVPLCSCRMETPKSREITTLANNQCMATESVDHELGRCTNSVVKYELMRPSNKAPLLVLCEDHRGRMVKHQCCPGCGYFCTAGNFMECQPESSISHRFHKDCASRVNNASYCPHCGEESSKAKEVTIAKADTTSTVTPVPGQEKGSALEGRADTTTGSAAGPPLSEDDKLQGAASHVPEGFDPTGPAGLGRPTPGLSQGPGKETLESALIALDSEKPKKLRFHPKQLYFSARQGELQKVLLMLVDGIDPNFKMEHQNKRSPLHAAAEAGHVDICHMLVQAGANIDTCSEDQRTPLMEAAENNHLEAVKYLIKAGALVDPKDAEGSTCLHLAAKKGHYEVVQYLLSNGQMDVNCQDDGGWTPMIWATEYKHVDLVKLLLSKGSDINIRDNEENICLHWAAFSGCVDIAEILLAAKCDLHAVNIHGDSPLHIAARENRYDCVVLFLSRDSDVTLKNKEGETPLQCASLNSQVWSALQMSKALQDSAPDRPSPVERIVSRDIARGYERIPIPCVNAVDSEPCPSNYKYVSQNCVTSPMNIDRNITHLQYCVCIDDCSSSNCMCGQLSMRCWYDKDGRLLPEFNMAEPPLIFECNHACSCWRNCRNRVVQNGLRARLQLYRTRDMGWGVRSLQDIPPGTFVCEYVGELISDSEADVREEDSYLFDLDNKDGEVYCIDARFYGNVSRFINHHCEPNLVPVRVFMAHQDLRFPRIAFFSTRLIEAGEQLGFDYGERFWDIKGKLFSCRCGSPKCRHSSAALAQRQASAAQEAQEDGLPDTSSAAAADPL
modifications: left off: HA, end not stated, kept
On to B2, for which, in test [1], the “methylation of hDNMT3A in cells” value was “markedly increased”.

B3: GLP K199R: HA–GLP K199R mutant (protein)
chain: MAAADAEAVPARGEPQQDCCVKTELLGEETPMAADEGSAEKQAGEAHMAADGETNGSCENSDASSHANAAKHTQDSARVNPQDGTNTLTRIAENGVSERDSEAAKQNHVTADDFVQTSVIGSNGYILNKPALQAQPLRTTSTLASSLPGHAAKTLPGGAGKGRTPSAFPQTPAAPPATLGEGSADTEDRKLPAPGADVRVHRARKTMPKSVVGLHAASKDPREVREARDHKEPKEEINKNISDFGRQQLLPPFPSLHQSLPQNQCYMATTKSQTACLPFVLAAAVSRKKKRRMGTYSLVPKKKTKVLKQRTVIEMFKSITHSTVGSKGEKDLGASSLHVNGESLEMDSDEDDSEELEEDDGHGAEQAAAFPTEDSRTSKESMSEADRAQKMDGESEEEQESVDTGEEEEGGDESDLSSESSIKKKFLKRKGKTDSPWIKPARKRRRRSRKKPSGALGSESYKSSAGSAEQTAPGDSTGYMEVSLDSLDLRVKGILSSQAEGLANGPDVLETDGLQEVPLCSCRMETPKSREITTLANNQCMATESVDHELGRCTNSVVKYELMRPSNKAPLLVLCEDHRGRMVKHQCCPGCGYFCTAGNFMECQPESSISHRFHKDCASRVNNASYCPHCGEESSKAKEVTIAKADTTSTVTPVPGQEKGSALEGRADTTTGSAAGPPLSEDDKLQGAASHVPEGFDPTGPAGLGRPTPGLSQGPGKETLESALIALDSEKPKKLRFHPKQLYFSARQGELQKVLLMLVDGIDPNFKMEHQNKRSPLHAAAEAGHVDICHMLVQAGANIDTCSEDQRTPLMEAAENNHLEAVKYLIKAGALVDPKDAEGSTCLHLAAKKGHYEVVQYLLSNGQMDVNCQDDGGWTPMIWATEYKHVDLVKLLLSKGSDINIRDNEENICLHWAAFSGCVDIAEILLAAKCDLHAVNIHGDSPLHIAARENRYDCVVLFLSRDSDVTLKNKEGETPLQCASLNSQVWSALQMSKALQDSAPDRPSPVERIVSRDIARGYERIPIPCVNAVDSEPCPSNYKYVSQNCVTSPMNIDRNITHLQYCVCIDDCSSSNCMCGQLSMRCWYDKDGRLLPEFNMAEPPLIFECNHACSCWRNCRNRVVQNGLRARLQLYRTRDMGWGVRSLQDIPPGTFVCEYVGELISDSEADVREEDSYLFDLDNKDGEVYCIDARFYGNVSRFINHHCEPNLVPVRVFMAHQDLRFPRIAFFSTRLIEAGEQLGFDYGERFWDIKGKLFSCRCGSPKCRHSSAALAQRQASAAQEAQEDGLPDTSSAAAADPL
modifications: left off: HA, end not stated, kept
With B3, the “MPP8–GLP interaction in cells” value in test [2] is listed as “had little effect”.

B4: GLP K209R: HA–GLP K209R mutant (protein)
chain: MAAADAEAVPARGEPQQDCCVKTELLGEETPMAADEGSAEKQAGEAHMAADGETNGSCENSDASSHANAAKHTQDSARVNPQDGTNTLTRIAENGVSERDSEAAKQNHVTADDFVQTSVIGSNGYILNKPALQAQPLRTTSTLASSLPGHAAKTLPGGAGKGRTPSAFPQTPAAPPATLGEGSADTEDRKLPAPGADVKVHRARKTMPRSVVGLHAASKDPREVREARDHKEPKEEINKNISDFGRQQLLPPFPSLHQSLPQNQCYMATTKSQTACLPFVLAAAVSRKKKRRMGTYSLVPKKKTKVLKQRTVIEMFKSITHSTVGSKGEKDLGASSLHVNGESLEMDSDEDDSEELEEDDGHGAEQAAAFPTEDSRTSKESMSEADRAQKMDGESEEEQESVDTGEEEEGGDESDLSSESSIKKKFLKRKGKTDSPWIKPARKRRRRSRKKPSGALGSESYKSSAGSAEQTAPGDSTGYMEVSLDSLDLRVKGILSSQAEGLANGPDVLETDGLQEVPLCSCRMETPKSREITTLANNQCMATESVDHELGRCTNSVVKYELMRPSNKAPLLVLCEDHRGRMVKHQCCPGCGYFCTAGNFMECQPESSISHRFHKDCASRVNNASYCPHCGEESSKAKEVTIAKADTTSTVTPVPGQEKGSALEGRADTTTGSAAGPPLSEDDKLQGAASHVPEGFDPTGPAGLGRPTPGLSQGPGKETLESALIALDSEKPKKLRFHPKQLYFSARQGELQKVLLMLVDGIDPNFKMEHQNKRSPLHAAAEAGHVDICHMLVQAGANIDTCSEDQRTPLMEAAENNHLEAVKYLIKAGALVDPKDAEGSTCLHLAAKKGHYEVVQYLLSNGQMDVNCQDDGGWTPMIWATEYKHVDLVKLLLSKGSDINIRDNEENICLHWAAFSGCVDIAEILLAAKCDLHAVNIHGDSPLHIAARENRYDCVVLFLSRDSDVTLKNKEGETPLQCASLNSQVWSALQMSKALQDSAPDRPSPVERIVSRDIARGYERIPIPCVNAVDSEPCPSNYKYVSQNCVTSPMNIDRNITHLQYCVCIDDCSSSNCMCGQLSMRCWYDKDGRLLPEFNMAEPPLIFECNHACSCWRNCRNRVVQNGLRARLQLYRTRDMGWGVRSLQDIPPGTFVCEYVGELISDSEADVREEDSYLFDLDNKDGEVYCIDARFYGNVSRFINHHCEPNLVPVRVFMAHQDLRFPRIAFFSTRLIEAGEQLGFDYGERFWDIKGKLFSCRCGSPKCRHSSAALAQRQASAAQEAQEDGLPDTSSAAAADPL
modifications: left off: HA, end not stated, kept
Regarding B4, in test [2], the “MPP8–GLP interaction in cells” value is “had little effect”.

These data come from PMC3286832 (Nature Communications, 2011).
